The list is not random: actives were taken first. Their share in the collection is about 3.1%.
CHO parental Ca = ATP-evoked calcium signal inhibitors, parental CHO, primary screen, counter-screen for OX1R antagonist project, cell-based, fluorescence, Fluo-8 calcium dye. parental CHO-K1, ATP-induced calcium, Fluo-8 fluorescence. inhibition, % at 5.6 µM. 0.63% of 330,000 active;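 active = inhibition above that plate's mean sample inhibition plus 3 SD, cut at about 26% in these data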;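 note: 0% = ATP-challenged DMSO wells and 100% = DMSO wells without ATP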
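Assay system: untransfected parental CHO cell line. Also added: ATP agonist challenge. Dosing: one dose, 5.6 µM nominal. Measured by: Fluo-8 fluorescence. Read-out: % inhibition. Benchmarks: ATP wells versus no-ATP DMSO wells. Repeats: no replicates.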
OX1R antag-1 = antagonists of human orexin 1 receptor (OX1R); OX1R-expressing cells, FRET antagonist read-out; inhibition, % at 6.6 µM; 1.8% of 330,000 active; Orexin/Hypocretin receptor type 1 (Homo sapiens), O43613; in the data active = inhibition mostly above about 38%, no sharp cut-off; inactive = mostly below about 40%;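 note: 0% = agonist challenge alone and 100% = reference antagonist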
Target sequence (O43613 whole entry, looked up): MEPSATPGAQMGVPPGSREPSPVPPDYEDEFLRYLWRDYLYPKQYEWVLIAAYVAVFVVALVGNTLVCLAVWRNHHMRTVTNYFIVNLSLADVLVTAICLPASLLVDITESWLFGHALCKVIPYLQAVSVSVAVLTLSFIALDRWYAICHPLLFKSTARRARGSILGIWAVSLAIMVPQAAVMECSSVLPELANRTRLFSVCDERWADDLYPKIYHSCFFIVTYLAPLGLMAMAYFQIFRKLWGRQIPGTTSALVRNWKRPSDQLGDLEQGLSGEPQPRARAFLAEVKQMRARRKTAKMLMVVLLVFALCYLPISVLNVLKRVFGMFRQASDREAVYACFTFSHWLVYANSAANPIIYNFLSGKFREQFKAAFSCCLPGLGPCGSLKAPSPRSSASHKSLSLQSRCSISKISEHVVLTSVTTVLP
GPR7 antag = GPR7 receptor antagonists, primary screen, cell-based, fluorescence, single concentration; inhibition, % at 4.4 µM; GPR7-expressing cells, fluorescence antagonist assay; 1.1% of 290,000 active; Neuropeptides B/W receptor type 1 (Homo sapiens), P48145; in the data active = inhibition above about 16%, passing the limit was not always enough;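 note: cells stimulated with the agonist NPW; 0% = agonist with vehicle and 100% = vehicle without agonist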
GalR3 antag = GalR3 antagonists in HEK293 cells, primary screen, cell-based, fluorescence readout | Galanin receptor type 3 (Homo sapiens), O60755 | HEK293 GalR3-CNG cAMP membrane potential fluorescence; galR3 body fused to GalR1 C-terminus | inhibition, % at 3 µM | 0.44% of 360,000 active | AID 651719, 2012;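 active = inhibition above the screen-wide average plus 3 SD, cut at about 13% in these data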;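 note: forskolin and galanin both at EC90 stimulate the cells; cAMP rise reported by CNG channel membrane potential dye signal; 0% = forskolin plus galanin with DMSO and 100% = forskolin alone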
Target sequence (O60755 1-299 limits assumed): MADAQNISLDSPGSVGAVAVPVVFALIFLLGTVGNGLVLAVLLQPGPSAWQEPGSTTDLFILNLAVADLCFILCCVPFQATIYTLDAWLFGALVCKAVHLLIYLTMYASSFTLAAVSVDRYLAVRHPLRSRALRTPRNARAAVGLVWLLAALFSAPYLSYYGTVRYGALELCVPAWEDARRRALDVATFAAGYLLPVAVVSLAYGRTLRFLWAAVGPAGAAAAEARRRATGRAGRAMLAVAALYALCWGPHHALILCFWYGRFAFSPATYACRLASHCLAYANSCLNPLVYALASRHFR
OX1R antag-2 = OX1R (HCRTR1) antagonists, primary screen, fluorescence, CHO/OX1R cells, Fluo-8 calcium, orexin A. Orexin/Hypocretin receptor type 1 (Homo sapiens), O43613. Fluo-8 calcium fluorescence. inhibition, % at 5 µM. 0.43% of 330,000 active;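 active = inhibition above its plate's threshold, mean inhibition of all tested compounds on the plate plus 3 SD, cut at about 37% in these data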;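 note: 0% = orexin A challenge wells and 100% = SB-334867-A antagonist wells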
OX1R Ca confirm = OX1R (HCRTR1) antagonists, confirmation, fluorescence, CHO/OX1R cells, Fluo-8 calcium, orexin A; 38% of 1,100 active; shares compounds with OX1R antag-2; orexin A calcium Fluo-8 fluorescence; inhibition, % at 5 µM; in the data active = inhibition above about 29%;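 note: 0% = agonist challenge alone and 100% = reference antagonist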
CHO Ca counter = ATP-evoked calcium inhibition in parental CHO, counter-screen for OX1R antagonist project, cell-based, fluorescence, CHO-K1, triplicate; shares compounds with OX1R antag-2; ATP-induced calcium, Fluo-8 fluorescence; inhibition, % at 5.6 µM; 9.3% of 1,100 active; AID 492965, 2010;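 active = inhibition above a per-plate limit, the mean inhibition of that plate's test compounds plus 3 SD, cut at about 25% in these data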;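 note: 0% = ATP challenge with DMSO and 100% = DMSO without ATP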
OX1R HTRF conf = OX1R (HCRTR1) antagonists, confirmation, cell-based, HTRF | shares compounds with OX1R antag-1 | OX1R-expressing cells, HTRF antagonist assay | inhibition, % at 6.6 µM | 49% of 1,800 active | AID 492964, 2010; in the data active = inhibition above about 55%;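 note: CHO cells expressing OX1R stimulated with orexin A at about EC80; 0% = agonist challenge alone and 100% = reference antagonist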
CHO-K1 HTRF = signal inhibition in parental CHO-K1 cells, counter-screen for OX1R antagonist project, cell-based, HTRF. inhibition, % at 6.6 µM. shares compounds with OX1R antag-1. HTRF counterscreen. 48% of 1,800 active. AID 493232, 2011; in the data active = inhibition above about 17%;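 note: 0% = agonist challenge with vehicle and 100% = vehicle alone without agonist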
* = called active by the depositor; . = no result given.

SMILES | CHO parental Ca | OX1R antag-1 | GPR7 antag | GalR3 antag | OX1R antag-2 | OX1R Ca confirm | CHO Ca counter | OX1R HTRF conf | CHO-K1 HTRF
C[C@H](c1ccccc1)N1C[C@@H](COCc2ccccc2)Oc2cccc(Oc3ccccc3)c2S1(=O)=O | . | . | . | -4 | . | . | . | . | .
COc1ccc(N(CC(=O)Nc2ccc(OC)c(OC)c2)S(=O)(=O)c2ccccc2)cc1Cl | -16 | 6 | -16 | 7 | -33 | . | . | . | .
O=C(O)/C=C/c1ccccc1Oc1ccc(Cl)cc1Cl | -11 | 42 | -11 | 0 | -2 | . | . | . | .
Cc1cccc2sc(NC(=O)CCNS(=O)(=O)c3cccs3)nc12 | 20 | 39 | 2 | -4 | 31 | 17 | 4 | . | .
c1ccc(-c2nccc(-c3ccc4c(c3)OCO4)n2)cc1 | -9 | 90* | 1 | -5 | 33 | 13 | 17 | 84* | 8
C/C(=N\Nc1cccc([N+](=O)[O-])c1)c1ccccc1O | -10 | 76* | 0 | -6 | 28 | 2 | 12 | 47 | 7
O=S(=O)(Nc1cc(S(=O)(=O)N2CCOCC2)ccc1NCC1CCCO1)c1ccccc1 (stereo unspecified) | -14 | 12 | . | -4 | -31 | . | . | . | .
CCCn1c(C)c(CC(=O)Nc2ccc(N(C)c3ccccn3)cc2)c2ccccc21 | . | . | . | -5 | . | . | . | . | .
COc1ccc2sc(-c3ccc(S(C)(=O)=O)cc3)c(C#CCO)c2c1 | 10 | 59* | . | -4 | 65* | 21 | 1 | 60* | 13
CCCN(CC(=O)Nc1ccccc1OC)C(=O)CSc1ccc(Br)cc1C | -24 | 58* | . | 0 | 54* | 22 | -11 | 73* | 4
CC1Cc2ccccc2N1S(=O)(=O)c1cccc(C(=O)c2nccn2C)c1 (stereo unspecified) | 3 | 40* | -9 | -2 | 56* | -3 | -12 | 34 | 4
O=C(O)CSc1nc2ccccc2c(=O)[nH]1 | -6 | 13 | 3 | -6 | -18 | . | . | . | .
COCCNC(=O)C(c1ccc(C)cc1)N(Cc1ccccc1)C(=O)CCC(=O)Nc1ccccn1 (stereo unspecified) | -21 | 72* | -15 | -10 | 32 | 40* | -10 | 88* | 1
CCn1c(Cn2nnc(-c3ccccc3)n2)nnc1SCC(=O)Nc1ccccc1 | -17 | 50* | -5 | 0 | 44 | 24 | -2 | 56* | 6
COc1ccc(OC)c(NC(=O)c2csc(Cl)c2OC)c1 | -19 | 105* | 9 | -9 | 80* | 11 | -9 | 82* | 5
CCOC(=O)C1=C(O)C(=O)N(c2ccc(S(N)(=O)=O)cc2)C1c1ccc([N+](=O)[O-])cc1 (stereo unspecified) | -2 | 28 | -7 | -3 | 8 | . | . | . | .
Cn1c2ccc(Cl)cc2c2nc3ccccc3nc21 | -14 | 91* | -11 | 3 | 31 | 40* | -9 | 92* | -1
CN(C)c1ccc(/C=C/c2ccc3ccccc3n2)cc1 | 14 | 75* | 6 | . | 62* | 52* | 15 | 80* | 8
COc1ccc(OC)c(NC(=O)c2cc3ccccc3o2)c1 | -7 | 85* | 1 | -5 | 41* | 0 | -7 | 52 | 12
COC(=O)c1ccccc1NC(=O)CSc1nc(O)cc(=O)n1C1CCCC1 | -8 | 78* | -2 | 9 | 31 | 50* | -13 | 88* | 4
CCN(CC)S(=O)(=O)c1ccc(C(=O)NCCCn2ccnc2)cc1 | -4 | 15 | -9 | -6 | -29 | . | . | . | .
CCc1ccc(NC(=O)c2ccc(F)c(S(=O)(=O)NCC3COc4ccccc4O3)c2)cc1 (stereo unspecified) | 14 | 56* | -3 | -3 | 36 | 24 | 30* | 32 | 12
COc1ccc(S(=O)(=O)N2CCCc3nc(-c4ccc(Br)cc4)ccc32)cc1 | . | . | . | -5 | . | . | . | . | .
O=C(CN1C(=O)NC(c2ccccc2)(c2ccccc2)C1=O)NCCc1ccc(F)cc1 | -17 | 69* | . | 1 | 36 | 31* | 1 | 56* | -1
COc1ccccc1NC(=O)C(C)OC(=O)C(C)SCC(=O)Nc1ccc(C)cc1 (stereo unspecified) | . | . | . | 0 | . | . | . | . | .
SMILES | CHO parental Ca | OX1R antag-1 | GPR7 antag | GalR3 antag | OX1R antag-2 | OX1R Ca confirm | CHO Ca counter | OX1R HTRF conf | CHO-K1 HTRF
CCOC(=O)c1ccc2[nH]c3c(c2c1)CCCC3 | -11 | 78* | -16 | -10 | 31 | 5 | -3 | 52 | 0
Cc1ccc(NC(=O)Nc2nnc(-c3ccncc3)s2)cc1C | -1 | 41* | 5 | -9 | 25 | 16 | 13 | 48 | 10
NC(=O)C1CN(C(=O)c2cccc(S(=O)(=O)N3CCc4ccccc43)c2)c2ccccc2O1 (stereo unspecified) | -12 | 69* | . | 1 | 52* | 37* | -16 | 67* | -3
C[C@@H](NC(=O)c1ncn(Cc2ccccc2)c1C(=O)N[C@H](C)c1ccccc1)c1ccccc1 | -16 | 0 | . | -3 | -11 | . | . | . | .
Cc1cccc(-n2ncc(C(=O)NC3CCCC3)c2C2CCN(C(=O)OC(C)(C)C)CC2)c1 | -30 | 1 | -3 | -7 | -34 | . | . | . | .
Cc1cc2oc(=O)ccc2cc1[N+](=O)[O-] | -8 | 15 | 1 | -5 | -16 | . | . | . | .
O=C(NC(Cc1c[nH]c2ccccc12)C(=O)N/N=C/c1ccc(Cl)cc1)c1cccs1 (stereo unspecified) | -5 | 98* | 2 | -7 | 48* | 64* | 8 | 81* | -1
Cc1ccc(-c2csc3nnc(SCC(=O)Nc4nsc(-c5ccccc5)n4)n23)cc1 | -32 | 82* | 3 | -5 | 68* | 48* | -21 | 91* | 6
O=C(Nc1cccc(C(F)(F)F)c1)c1cccc(NS(=O)(=O)c2ccc(O)c(C(=O)O)c2)c1 | -12 | 6 | 0 | -9 | -16 | . | . | . | .
COc1ccc(S(=O)(=O)n2nc(OC(=O)c3c(-c4ccccc4Cl)noc3C)cc2N)cc1 | 4 | 41 | 15 | -3 | 36 | -8 | -13 | . | .
O=C(Cc1n[nH]c(=O)c2ccccc12)NCc1ccc(Cl)cc1 | -14 | 4 | -11 | -5 | -12 | . | . | . | .
